# According to publication PMC3969268 (Journal of medicinal chemistry, 2012):
# Legend:
# [1] = test system: S. aureus; assay: Emergence of resistance, large inoculum approach; assay type: cell-based; conditions: ~3 × 10^9 CFU/mL S. aureus on TSA plates with agent at 4- to 32-fold MIC; 24 h
# [2] = test system: S. aureus; conditions: known from literature; cited from earlier work
# [3] = biological target: T1, SaFtsZ (Staphylococcus aureus, UniProt P0A031); assay: FtsZ polymerization light-scattering; assay type: biochemical, S. aureus; conditions: for extent of stimulation of FtsZ polymerization (A340): 40 μg/mL compound or comparator drug
# T1 sequence (P0A031 1-390): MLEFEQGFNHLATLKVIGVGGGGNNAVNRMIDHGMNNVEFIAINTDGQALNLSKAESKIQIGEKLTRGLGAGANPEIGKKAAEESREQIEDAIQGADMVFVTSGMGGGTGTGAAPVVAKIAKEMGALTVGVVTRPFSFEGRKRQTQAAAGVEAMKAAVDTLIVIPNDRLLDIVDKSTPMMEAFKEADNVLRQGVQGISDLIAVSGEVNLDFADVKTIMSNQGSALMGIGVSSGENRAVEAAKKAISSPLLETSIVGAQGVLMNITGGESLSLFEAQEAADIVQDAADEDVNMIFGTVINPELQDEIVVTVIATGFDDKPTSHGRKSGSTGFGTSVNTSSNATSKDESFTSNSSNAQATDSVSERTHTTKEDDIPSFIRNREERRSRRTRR
# [4] = test system: S. aureus 8325-4 (MSSA); assay: MIC broth microdilution, S. aureus 8325-4; assay type: cell-based; conditions: S. aureus 8325-4 (MSSA); CAMH broth, 24 h, 37 °C; ≥90% growth inhibition
# [5] = test system: S. aureus ATCC 33591 (MRSA); assay: MIC broth microdilution, S. aureus ATCC 33591; assay type: cell-based; conditions: CAMH broth + 2% NaCl, 24 h, 37 °C
# [6] = test system: S. aureus Mu3 (MRSA); assay: MIC broth microdilution, S. aureus Mu3; assay type: cell-based; conditions: S. aureus Mu3 (MRSA, hetero-GISA); CAMH broth + 2% NaCl, 24 h, 37 °C
# [7] = test system: E. faecalis ATCC 19433 (VSE); assay: MIC broth microdilution, E. faecalis ATCC 19433; assay type: cell-based; conditions: CAMH broth, 24 h, 37 °C
# [8] = test system: E. faecalis ATCC 51575 (VRE); assay: MIC broth microdilution, E. faecalis ATCC 51575; assay type: cell-based; conditions: CAMH broth, 24 h, 37 °C
# [9] = biological target: E. faecalis FtsZ (EfFtsZ) (Enterococcus faecalis, UniProt O08439); assay: Fluorescence anisotropy determination of compound-FtsZ binding affinity, EfFtsZ; conditions: for binding to FtsZ (qualitative; Kd not quantifiable): EfFtsZ
# [10] = biological target: T2, E185A mutant SaFtsZ (Staphylococcus aureus, UniProt P0A031, E185A); assay: Fluorescence anisotropy binding affinity, E185A mutant SaFtsZ; design: species or system S. aureus; conditions: ratio of Kd values
# [11] = biological target: T3, I228R mutant SaFtsZ (Staphylococcus aureus, UniProt P0A031, I228R); assay: Fluorescence anisotropy binding affinity, I228R mutant SaFtsZ; design: species or system S. aureus; conditions: ratio of Kd values
# [12] = biological target: T4, EcFtsZ (Escherichia coli, UniProt P0A9A6); assay: FtsZ polymerization light-scattering; assay type: biochemical, E. coli
# [13] = biological target: EfFtsZ (Enterococcus faecalis, UniProt O08439); assay: FtsZ polymerization light-scattering; assay type: biochemical, E. faecalis; conditions: compound 0 to 40 μg/mL, 10 μM protein, 1 mM GTP, 25 °C
# [14] = biological target: T2, E185A mutant SaFtsZ; assay: FtsZ polymerization light-scattering; assay type: biochemical, S. aureus
# [15] = biological target: T3, I228R mutant SaFtsZ; assay: FtsZ polymerization light-scattering; assay type: biochemical, S. aureus
# [16] = biological target: G196A mutant SaFtsZ (Staphylococcus aureus, UniProt P0A031, G196A); assay: FtsZ polymerization light-scattering; assay type: biochemical, S. aureus; conditions: G196A mutant (not shown)
# [17] = biological target: SaFtsZ-bound BoGTPγS (GTP binding pocket) (Staphylococcus aureus, UniProt P0A031); assay: BoGTPγS fluorescence anisotropy competition assay, SaFtsZ; conditions: 1 μM BoGTPγS, 5 μM FtsZ, competitor 0 to 40 μM
# Summary of the method: (§1)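 Competition anisotropy assay: 1 μM BODIPY-GTPγS with 0 or 5 μM FtsZ, plus test compound or unlabeled GTP (0–40 μM), in 50 mM Tris·HCl pH 7.4, 50 mM KCl, 2 mM magnesium acetate. After 5 min at 25 °C, probe anisotropy was read (ex 488/em 510 nm, 4 nm bandwidths), compared with FtsZ-free probe. Triplicates averaged.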
# [18] = biological target: EcFtsZ-bound BoGTPγS (GTP binding pocket) (Escherichia coli, UniProt P0A9A6); assay: BoGTPγS fluorescence anisotropy competition assay, EcFtsZ; design: species or system E. coli; conditions: 1 μM BoGTPγS, 5 μM FtsZ, competitor 0 to 40 μM
# Summary of the method: as §1
# [19] = biological target: EfFtsZ-bound BoGTPγS (GTP binding pocket) (Enterococcus faecalis, UniProt O08439); assay: BoGTPγS fluorescence anisotropy competition assay, EfFtsZ; design: species or system E. faecalis; conditions: 1 μM BoGTPγS, 5 μM FtsZ, competitor 0 to 40 μM
# [20] = biological target: T1, SaFtsZ; assay: Transmission electron microscopy of compound-induced FtsZ polymers, SaFtsZ; assay type: biochemical; conditions: 20 μg/mL
# [21] = biological target: T4, EcFtsZ; assay: Transmission electron microscopy of compound-induced FtsZ polymers, EcFtsZ; assay type: biochemical, E. coli; conditions: 20 μg/mL
# [22] = test system: S. aureus 8325-4 (MSSA); assay: Time-kill assay; assay type: cell-based; conditions: for reduction of bacterial number (CFUs): 8 × MIC (8 μg/mL)
# Summary of the method: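 Exponential-phase S. aureus 8325-4 was diluted in cation-adjusted Mueller-Hinton broth to 10^5–10^6 CFU/mL, with DMSO as vehicle control. Cultures were shaken at 37 °C and sampled at 0, 2, 4 and 6 h. Samples were plated on tryptic soy agar, centrifuged and resuspended when undiluted to avoid carry-over. Colonies were counted after 24 h at 37 °C.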
# [23] = test system: S. aureus 8325-4 (MSSA); assay type: cell-based; conditions: after 12 incubation cycles
# [24] = biological target: MAP-rich porcine β-tubulin (70% β-tubulin, 30% MAPs) (Sus scrofa, UniProt P02554); assay: Tubulin polymerization light-scattering; assay type: biochemical; conditions: 2 mg/mL porcine β-tubulin, 1 mM GTP, 37 °C
# [25] = test system: E. coli N43 (acrA1)
# [26] = biological target: S. aureus FtsZ (SaFtsZ), wild-type (Staphylococcus aureus, UniProt P0A031); assay type: binding
# [27] = biological target: E. coli FtsZ (EcFtsZ) (Escherichia coli, UniProt P0A9A6); assay: Fluorescence anisotropy determination of compound-FtsZ binding affinity, EcFtsZ
# [28] = biological target: T4, EcFtsZ; conditions: previously reported; cited from earlier work
# T4 sequence (P0A9A6 whole entry): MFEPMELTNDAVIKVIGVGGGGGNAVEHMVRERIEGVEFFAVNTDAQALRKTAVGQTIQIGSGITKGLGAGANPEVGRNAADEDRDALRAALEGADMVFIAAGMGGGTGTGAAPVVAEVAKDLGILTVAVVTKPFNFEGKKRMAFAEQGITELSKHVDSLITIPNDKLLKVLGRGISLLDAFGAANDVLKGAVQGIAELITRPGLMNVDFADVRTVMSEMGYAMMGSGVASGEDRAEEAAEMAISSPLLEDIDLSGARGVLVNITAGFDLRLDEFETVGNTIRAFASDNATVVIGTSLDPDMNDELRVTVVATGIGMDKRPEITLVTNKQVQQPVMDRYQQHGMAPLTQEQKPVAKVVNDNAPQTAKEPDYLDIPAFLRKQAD
# Sequence of MAP-rich porcine β-tubulin (70% β-tubulin, 30% MAPs) (P02554 whole entry): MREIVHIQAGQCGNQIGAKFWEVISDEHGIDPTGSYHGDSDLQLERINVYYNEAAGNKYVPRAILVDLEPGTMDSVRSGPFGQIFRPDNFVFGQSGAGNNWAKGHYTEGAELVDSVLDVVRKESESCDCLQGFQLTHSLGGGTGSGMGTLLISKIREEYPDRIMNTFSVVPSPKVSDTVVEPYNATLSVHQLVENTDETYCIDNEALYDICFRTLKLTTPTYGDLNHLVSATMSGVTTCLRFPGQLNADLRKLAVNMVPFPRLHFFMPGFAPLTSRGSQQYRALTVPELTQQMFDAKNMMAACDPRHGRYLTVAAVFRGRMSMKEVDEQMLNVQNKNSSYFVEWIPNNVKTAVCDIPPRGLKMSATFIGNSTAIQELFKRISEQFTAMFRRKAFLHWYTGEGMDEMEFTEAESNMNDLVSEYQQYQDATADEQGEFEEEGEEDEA
# Sequence of MAP-rich porcine β-tubulin (70% β-tubulin, 30% MAPs) (P02550 whole entry partner): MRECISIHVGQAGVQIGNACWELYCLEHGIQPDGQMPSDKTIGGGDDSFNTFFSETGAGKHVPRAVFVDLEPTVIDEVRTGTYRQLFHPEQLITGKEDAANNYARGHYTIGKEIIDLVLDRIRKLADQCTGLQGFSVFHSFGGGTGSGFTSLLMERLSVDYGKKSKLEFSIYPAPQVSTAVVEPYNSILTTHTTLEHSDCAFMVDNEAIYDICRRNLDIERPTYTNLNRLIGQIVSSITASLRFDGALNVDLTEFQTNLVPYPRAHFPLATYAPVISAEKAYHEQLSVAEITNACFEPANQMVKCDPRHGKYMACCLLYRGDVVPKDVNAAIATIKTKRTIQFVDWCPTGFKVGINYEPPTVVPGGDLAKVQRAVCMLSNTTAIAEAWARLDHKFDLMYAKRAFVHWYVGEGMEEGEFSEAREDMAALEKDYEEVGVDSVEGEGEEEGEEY
# Sequence of E. coli FtsZ (EcFtsZ) (P0A9A6 whole entry): as the sequence (P0A9A6 whole entry) above
# Sequence of EcFtsZ-bound BoGTPγS (GTP binding pocket) (P0A9A6 whole entry): as above
compound,measurement,setting,value
"CO[C@H]1/C=C/O[C@@]2(C)Oc3c(C)c(O)c4c(O)c(c(/C=N/N5CCN(C)CC5)c(O)c4c3C2=O)NC(=O)/C(C)=C\C=C\[C@H](C)[C@H](O)[C@@H](C)[C@@H](O)[C@@H](C)[C@H](OC(C)=O)[C@@H]1C [rifampicin, reference compound]",agent-containing plates on which colonies were observed,[1],100%
same,rate of induced spontaneous mutants in S. aureus,[2],10^−6 to 10^−8
oxacillin,extent of stimulation of FtsZ polymerization (A340),[3]; SaFtsZ,negligible impact
same,MIC,[4],0.063 µg/mL
same,MIC,[5],>64.0 µg/mL
same,MIC,[6],>64.0 µg/mL
same,MIC,[7],8.0 µg/mL
same,MIC,[8],64.0 µg/mL
"CC(C)(C)c1ccc(-c2cccc(CNC(=N)N)c2)cc1 [compound 13, 1-((4′-(tert-Butyl)-[1,1′-biphenyl]-3-yl)methyl)guanidine]",affinity for EfFtsZ lower than affinity for SaFtsZ and EcFtsZ,[9]; ratio of Kd values,approximately 6 fold
same,affinity for E185A mutant lower than for wild-type SaFtsZ,[10],approximately 10 fold
same,affinity for I228R mutant lower than for wild-type SaFtsZ,[11],approximately 10 fold
same,impact on FtsZ polymerization dynamics (A340),"[3]; SaFtsZ, compound 0 to 40 μg/mL, 10 μM protein, 1 mM GTP, 25 °C",increases both the kinetics and extent
same,impact on SaFtsZ polymerization (A340),"[3]; wild-type SaFtsZ, 10 μg/mL",stimulatory impact
same,impact on FtsZ polymerization dynamics (A340),"[12]; compound 0 to 40 μg/mL, 10 μM protein, 1 mM GTP, 25 °C",increases both the kinetics and extent
same,impact on FtsZ polymerization dynamics (A340),[13],increases both the kinetics and extent
same,impact on SaFtsZ polymerization (A340),[14]; 10 μg/mL,essentially no effect
same,magnitude of stimulation of SaFtsZ polymerization (A340),[14]; 20 μg/mL,markedly lower than that observed for wild-type SaFtsZ
same,impact on SaFtsZ polymerization (A340),[15]; 10 μg/mL,essentially no effect
same,magnitude of stimulation of SaFtsZ polymerization (A340),[15]; 20 μg/mL,markedly lower than that observed for wild-type SaFtsZ
same,effect of G196A mutation on stimulation of SaFtsZ polymerization by compound,[16],negligible effect
same,effect on anisotropy of FtsZ-bound BoGTPγS,[17],does not significantly alter the anisotropy
same,effect on anisotropy of FtsZ-bound BoGTPγS,[18],does not significantly alter the anisotropy
same,effect on anisotropy of FtsZ-bound BoGTPγS,[19],does not significantly alter the anisotropy
same,FtsZ polymer assembly and bundling by EM,[20],promotes both the assembly and bundling of SaFtsZ polymers
same,FtsZ polymer assembly and bundling by EM,[21],"promoting only the assembly, and not the bundling, of EcFtsZ polymers"
same,reduction of bacterial number (CFUs),[22]; within 2 h,three logs
same,reduction of bacterial number (CFUs),[22]; within 6 h,four logs
same,rate of kill relative to vancomycin,[22]; both agents at 8 × MIC,approximately 100 times
same,change of MIC over repeated incubation cycles,[23],did not change to any significant degree
same,agent-containing plates on which colonies were observed,[1],none
same,impact on tubulin polymerization (A340),[24]; 40 μg/mL,negligible impact
same,AcrAB efflux pump substrate (inferred from MIC N43 vs W4573),[25],substrate for the AcrAB efflux transporter
CC(=O)O[C@H]1C(=O)[C@@]2(C)[C@H]([C@H](OC(=O)c3ccccc3)[C@]3(O)C[C@H](OC(=O)[C@H](O)[C@@H](NC(=O)c4ccccc4)c4ccccc4)C(C)=C1C3(C)C)[C@]1(OC(C)=O)CO[C@@H]1C[C@@H]2O [paclitaxel],impact on tubulin polymerization (A340),[24]; 25 μg/mL,expected stimulatory impact
"CCC[C@@H]1C[C@@H](C(=O)N[C@@H]([C@H]2O[C@H](SC)[C@H](O)[C@@H](O)[C@H]2O)[C@H](C)Cl)N(C)C1.Cl [clindamycin, reference compound]",extent of stimulation of FtsZ polymerization (A340),[3]; SaFtsZ,negligible impact
COC(=O)Nc1nc2cc(C(=O)c3cccs3)ccc2[nH]1 [nocodazole],impact on tubulin polymerization (A340),[24]; 10 μg/mL,expected inhibitory impact
"Nc1nc2c(ncn2[C@@H]2O[C@H](COP(=O)(O)OP(=O)(O)OP(=O)(O)O)[C@@H](O)[C@H]2O)c(=O)[nH]1 [GTP, reference compound]",effect on anisotropy of FtsZ-bound BoGTPγS,[17],"marked, concentration-dependent decrease"
same,effect on anisotropy of FtsZ-bound BoGTPγS,[18],"marked, concentration-dependent decrease"
same,effect on anisotropy of FtsZ-bound BoGTPγS,[19],"marked, concentration-dependent decrease"
"CC1(C)S[C@@H]2[C@H](NC(=O)[C@H](N)c3ccccc3)C(=O)N2[C@H]1C(=O)[O-].[Na+] [ampicillin, reference compound]",extent of stimulation of FtsZ polymerization (A340),[12]; 40 μg/mL compound or comparator drug,negligible impact
"CC(C)(C)c1ccc(-c2cc(CNC(=N)N)ncn2)cc1 [compound 15, 1-((6-(4-(tert-Butyl)phenyl)pyrimidin-4-yl)methyl)guanidine]",binding to FtsZ (qualitative; Kd not quantifiable),[26],weak nature of the binding interactions
same,binding to FtsZ (qualitative; Kd not quantifiable),[27],weak nature of the binding interactions
same,binding to FtsZ (qualitative; Kd not quantifiable),[9],weak nature of the binding interactions
same,AcrAB efflux pump substrate (inferred from MIC N43 vs W4573),[25],substrates of the AcrAB efflux pump
"CC(C)(C)c1ccc(-c2ccnc(CNC(=N)N)c2)cc1 [compound 14, 1-((4-(4-(tert-Butyl)phenyl)pyridin-2-yl)methyl)guanidine]",binding to FtsZ (qualitative; Kd not quantifiable),[26],weak nature of the binding interactions
same,binding to FtsZ (qualitative; Kd not quantifiable),[27],weak nature of the binding interactions
same,binding to FtsZ (qualitative; Kd not quantifiable),[9],weak nature of the binding interactions
same,AcrAB efflux pump substrate (inferred from MIC N43 vs W4573),[25],substrates of the AcrAB efflux pump
NC(=O)c1c(F)ccc(OCc2nc3cc(Cl)cnc3s2)c1F [PC190723],impact on EcFtsZ polymerization,[28],does not affect the polymerization
